Columns and labels:
[1] = tested on: primary astrocytes; assay: Morphometric analysis of GFAP-immunostained astrocytes; type: cell-based, rat; conditions: 24 hours
Outline: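 Astrocytes on PLL-coated coverslips treated with inhibitor for 24 h, then prefixed in 4% PFA and blocked in 5% BSA. Stained with rabbit anti-GFAP (1:500), Alexa-555 secondary, and DAPI. Confocal images analysed in ImageJ for cell area and shape descriptors. Mean ± SE from ≥ 22 cells in 3 random fields, ≥ 2 cultures.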

[2] = target: T1, membrane-bound ecto-5`-nucleotidase/CD73 (Rattus norvegicus, UniProt P21588); assay: Ecto-5`-nucleotidase/CD73 enzyme assay; type: biochemical; conditions: for IC50: Dixon linearization, control primary astrocytes, 1.0 mM AMP; for % inhibition at indicated concentration: value in brackets in the Ki column, concentration not given
T1 sequence (P21588 29-576): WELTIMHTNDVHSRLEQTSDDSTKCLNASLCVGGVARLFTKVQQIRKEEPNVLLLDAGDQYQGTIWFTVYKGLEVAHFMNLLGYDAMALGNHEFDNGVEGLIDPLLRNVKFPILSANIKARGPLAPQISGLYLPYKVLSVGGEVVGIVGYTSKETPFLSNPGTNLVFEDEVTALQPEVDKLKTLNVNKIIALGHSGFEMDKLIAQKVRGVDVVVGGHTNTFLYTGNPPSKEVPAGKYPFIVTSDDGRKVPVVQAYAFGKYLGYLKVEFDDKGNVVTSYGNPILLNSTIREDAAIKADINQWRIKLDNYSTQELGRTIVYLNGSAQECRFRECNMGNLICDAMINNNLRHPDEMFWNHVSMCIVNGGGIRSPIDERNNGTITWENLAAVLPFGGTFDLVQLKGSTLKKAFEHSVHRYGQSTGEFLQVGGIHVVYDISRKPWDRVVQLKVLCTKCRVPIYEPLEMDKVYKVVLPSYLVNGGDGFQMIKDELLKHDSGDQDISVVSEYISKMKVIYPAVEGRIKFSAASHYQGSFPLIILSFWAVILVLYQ
Outline: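 Confluent primary cortical astrocytes from 1-day-old male Wistar rat pups, washed in phosphate-free HEPES/bicarbonate saline, pH 7.4. 15 min preincubation with inhibitor (in water, 1×10−9 to 1×10−3 M); 1.0 mM AMP solution added, 30 min at 37°C; stopped with cold perchloric acid. Pi by malachite green at 620 nm, normalised to BCA protein.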

[3] = tested on: primary astrocytes; assay: Cell proliferation by double Ki67/DAPI fluorescence staining; type: cell-based, rat; conditions: 24 hours
[4] = target: T2, CD73 in reactive astrocytes (Rattus norvegicus, UniProt P21588); assay: CD73 enzyme assay in reactive astrocytes stimulated with TNFα or IL-1β; type: biochemical
T2 sequence (P21588 29-576): T1 sequence (P21588 29-576)
Outline: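 Rat primary astrocytes exposed to TNF-α or IL-1β for 24 h, then assayed for AMP hydrolysis (Pi release by malachite green, per mg protein per min). Inhibitor tested at a single 50 μM concentration, or as a 1–250 μM series in cells given 0.1 μg/ml IL-1β. The series was fitted to a four-parameter sigmoid.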

[5] = tested on: primary astrocytes; assay: Scratch wound migration assay; type: cell-based, rat; conditions: 1–100 μM; 8 and 24 hours
[6] = tested on: primary astrocytes; assay: MTT assay of cell metabolic activity; type: cell-based, rat
[7] = tested on: Lcn; assay: qRT-PCR of inflammatory gene expression in cytokine-treated astrocytes; type: cell-based, rat; conditions: 100 ng/ml cytokine, 24 hours
Outline: (§1)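 Confluent rat primary astrocytes in 6-well plates treated with 100 ng/ml TNF-α or IL-1β for 24 h. Total RNA extracted with TRIzol, purity checked by OD260/280, then reverse-transcribed. Gene-specific primers used with Gapdh as internal control; quantified by the 2−ΔCt method, n = 3 separate determinations.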

[8] = tested on: C3; assay: as above; type: cell-based, rat; conditions: 100 ng/ml cytokine, 24 hours
Outline: as §1

[9] = tested on: Nt5e; assay: qRT-PCR of gene expression in cytokine-treated astrocytes; type: cell-based, rat; conditions: 100 ng/ml cytokine, 24 hours
Outline: as §1

Q: Which “Area (μm^2)” value ([1]; 100 μM) does the source give for `Nc1ncnc2c1ncn2[C@@H]1O[C@H](COP(=O)(O)CP(=O)(O)O)[C@@H](O)[C@H]1O` [APCP, 5’-(α,β-methylene)diphosphate adenosine, reference compound] here?
A: Its value is 3181.9 ± 607.2 μm^2.

Q: And the Aspect ratio ([1]; 100 μM)?
A: Its Aspect ratio is 2.2 ± 0.2.

Q: What about the Circularity ([1]; 100 μM) of the same compound?
A: The Circularity was 0.49 ± 0.03.

Q: What about the Roundness ([1]; 100 μM) of the same compound?
A: The Roundness was 0.54 ± 0.07.

Q: And the Solidity ([1]; 100 μM)?
A: Its Solidity is 0.75 ± 0.04.

Q: And the Ki ([2]; Cheng-Prusoff equation, Km for rat CD73 53.0 ± 4.1 μM)?
A: Its Ki is 132 ± 89 nM.

Q: What about the IC50 [2] of the same compound?
A: Its IC50 is 2630 ± 1760 nM.

Q: And the “% inhibition at indicated concentration” value [2]?
A: The value was 18.6%.

Q: And the “effect on proliferation rate (Ki67+/DAPI+)” value ([3]; indicated concentrations)?
A: The value was “no apparent effect”.

Q: Which results are given for `Cn1c(=O)n([C@@H]2O[C@H](COP(=O)(O)CP(=O)(O)O)[C@@H](O)[C@H]2O)cc/c1=N\OCc1ccc(Cl)cc1` [MRS4598]?
A: Area (μm^2) ([1]; 10 μM): 3619.4 ± 552.5 μm^2; Aspect ratio ([1]; 10 μM): 2.3 ± 0.2; Circularity ([1]; 10 μM): 0.55 ± 0.06; Roundness ([1]; 10 μM): 0.47 ± 0.04; Solidity ([1]; 10 μM): 0.84 ± 0.04; Area (μm^2) ([1]; 100 μM): 1861.8 ± 137.5 ^* μm^2; Aspect ratio ([1]; 100 μM): 2.7 ± 0.2; Circularity ([1]; 100 μM): 0.43 ± 0.03; Roundness ([1]; 100 μM): 0.42 ± 0.04; Solidity ([1]; 100 μM): 0.77 ± 0.02; effect on CD73 catalytic activity in reactive astrocytes ([4]; 50 μM, cells treated with TNFα or IL-1β for 24 hours): decreased the catalytic activity of CD73; IC50 ([4]; astrocytes stimulated with 0.1 μg/ml IL-1β, 1–250 μM): 5000 ± 260 nM; effect on astrocyte migration velocity (wound closure) [5]: did not affect migration velocity of astrocytes, except at the highest tested concentration of 100 μM; inhibition of CD73 activity at 1×10^−3 M ([2]; 1×10^−3 M inhibitor): complete inhibition; IC50 [2]: 110 ± 80 nM; % inhibition at indicated concentration [2]: 53.4%; effect on formazan formation (MTT) ([6]; 1 μM, 24 hours): no effect; reduction of formazan formation (MTT) ([6]; concentrations above 10 μM, 24 hours, no apparent concentration dependence): 40%; cytotoxic effects on primary astrocytes ([6]; concentrations as low as 1 μM): negligible cytotoxic effects; effect on proliferation rate (Ki67+/DAPI+) ([3]; 50 μM and 100 μM, vs control (~22%), p < 0.05): modest but significant decrease

Q: With “IL-1β: proinflammatory cytokine used to induce the reactive astrocyte phenotype” as the compound, how does the “Lcn mRNA abundance (fold-increase in respect to non-stimulated control)” value [7] read?
A: The value was 24.22 ± 6.21 fold-increase.

Q: And the “C3 mRNA abundance (fold-increase in respect to non-stimulated control)” value [8]?
A: Its value is 3.13 ± 0.69 fold-increase.

Q: For TNFα, which “Lcn mRNA abundance (fold-increase in respect to non-stimulated control)” value [7] is on record?
A: The value was 49.04 ± 3.34 fold-increase.

Q: And the “C3 mRNA abundance (fold-increase in respect to non-stimulated control)” value [8]?
A: The value was 4.65 ± 2.29 fold-increase.

Q: And the “Nt5e mRNA abundance (fold-increase in respect to non-stimulated control)” value [9]?
A: Its value is 2.49 ± 0.33 fold-increase.
